Consider 14 compounds from ChEMBL document CHEMBL1144898, “Structure-based design and synthesis of novel potent Na+,K+ -ATPase inhibitors derived from a 5alpha,14alpha-androstane scaffold as positive inotropic compounds” (J Med Chem, 2003).

pIC50: −log10 of the molar value. Some results are limits rather than exact numbers.

Data set [1] addresses Sodium/potassium-transporting ATPase. Nature of the data set: Inhibitory activity against Na+/K+ ATPase was determined. It is filed as protein-complex assay, Canis lupus familiaris.
Data set [2] relates to Cavia porcellus. Put plainly: Inotropic activity by slow intravenous infusion in anesthetized guinea pigs(Inotropic potency:dose increasing +dp/dtmax by 80%). In kind it is functional. In outline: (§1)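 Anesthetized guinea pigs given compound by slow intravenous infusion; contractility read as +dP/dtmax. Values are the maximal increase in +dP/dtmax, the dose inducing the maximum inotropic effect, and the dose raising +dP/dtmax by 80% taken from dose–response curves.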

Data set [3] concerns Cavia porcellus. Put plainly: Inotropic activity by slow intravenous infusion in anesthetized guinea pigs (dead/treated ratio = 1/3). In kind it is functional.
For data set [4], the system named is Cavia porcellus. Put plainly: Inotropic activity by slow intravenous infusion in anesthetized guinea pigs(Dose inducing maximum positive inotropic effect). In kind it is functional. In outline:
as §1

For data set [5], the system named is Cavia porcellus. Put plainly: Inotropic activity by slow intravenous infusion in anesthetized guinea pigs(Maximal increase in+dp/dtmax). It is filed as functional. The procedure, abridged: as §1
The subject of data set [6] is Cavia porcellus. Nature of the data set: Inotropic activity by slow intravenous infusion in anesthetized guinea pigs (dead/treated ratio = 3/3). In kind it is functional.
Data set [7] in a line: (§2) Inotropic activity by slow intravenous infusion in anesthetized guinea pigs. The settings on record: guinea pig, in vivo, read-out: LD/ED80. It is filed as organism-based, Cavia porcellus.
For data set [8], the system named is Cavia porcellus. Put plainly: Inotropic activity by slow intravenous infusion in anesthetized guinea pigs (dead/treated ratio = 1/5). In kind it is functional.
The test system of data set [9] is Cavia porcellus. Described as §2. In kind it is organism-based. The settings on record: guinea pig, in vivo.
In data set [10] the test system is Sodium/potassium-transporting ATPase (Canis lupus familiaris). Nature of the data set: Inhibition activity against Na+/K+ ATPase (relative potency in comparison to digitoxigenin).
The test system of data set [11] is Cavia porcellus. Put plainly: Inotropic activity by slow intravenous infusion in anesthetized guinea pigs (dead/treated ratio = 10/10). It is filed as functional.
The subject of data set [12] is Cavia porcellus. Nature of the data set: Inotropic activity by slow intravenous infusion in anesthetized guinea pigs (dead/treated ratio = 7/8). In kind it is functional.

For orientation: pIC50 means −log10 of the IC50, conventionally taken in molar units. Read a high pIC50 as a low IC50. Turning to `C[C@]12CC/C(=N/OCCCN)C[C@@H]1[C@H](O)CC1C2CC[C@]2(C)C(O)CC[C@@H]12` (stereo not given in full), the pIC50 in data set [1] is 5.52.

In [1], `C[C@]12CCC(=NOCCN)C[C@@H]1[C@H](O)CC1C2CC[C@]2(C)C(O)CC[C@@H]12` (stereo not given in full) showed a negative logarithm of the IC50 (pIC50) of 5.80.

For `C[C@]12CC/C(=N\OCCCN)C[C@@H]1[C@H](O)C[C@@H]1[C@@H]2CC[C@]2(C)C(O)CC[C@@H]12` (stereo not given in full), the ED80 in data set [2] was 1.58 µM/kg. Further, in data set [3], the Dead/treated worked out at 1. The same compound displayed an EDmax in [4] of 7.37 µM/kg. The compound also registered an Increase in data set [5] of 99%. Moreover, the negative logarithm of the IC50 (pIC50) in data set [1] was 5.70.

In turn, `CC(=O)NCCO/N=C1\CC[C@@]2(C)[C@H](C1)C(=O)C[C@@H]1[C@@H]2CC[C@]2(C)C(=O)CC[C@@H]12` showed a pIC50 in data set [1] of less than 5.00.

Regarding `C[C@]12CC/C(=N\OCCN)C[C@@H]1[C@H](O)C[C@@H]1[C@@H]2CC[C@]2(C)C(O)CC[C@@H]12` (stereo not given in full), the Dead/treated in [6] is 3. The compound also showed an ED80 in data set [2] of 0.97 µM/kg. Besides, the selectivity ratio in data set [7] was 9.6. The same compound displayed an EDmax in data set [4] of 4.13 µM/kg. Further, in data set [5], the Increase stood at 158%. Besides, the pIC50 in data set [1] was 5.70.

The compound `C[C@]12CC/C(=N\OCCN)C[C@@H]1C(=O)C[C@@H]1[C@@H]2CC[C@]2(C)C(O)CC[C@@H]12` (stereo not given in full) gave a pIC50 in [1] of 6.22.

On to `C[C@]12CC/C(=N\OCCCN)C[C@@H]1C(=O)C[C@@H]1[C@@H]2CC[C@]2(C)C(=O)CC[C@@H]12`, for which the ED80 in data set [2] is 6.55 µM/kg. Further, in data set [3], the Dead/treated was 1. Besides, the EDmax in [4] turned out to be 18.2 µM/kg. The compound also returned an Increase in [5] of 129%. The same compound had a pIC50 in data set [1] of 6.10.

In data set [1], `C[C@]12CC/C(=N\OCCN)C[C@@H]1C(O)C[C@@H]1[C@@H]2CC[C@]2(C)C(O)CC[C@@H]12` (stereo not given in full) had a pIC50 of 5.00.

Take `C[C@]12CC/C(=N/OCCN)C[C@@H]1[C@H](O)CC1C2CC[C@]2(C)C(O)CC[C@@H]12` (stereo not given in full): in [1], the pIC50 is 4.92. The pIC50 values of the last two compounds are within 0.2 log units of each other.

As for `C[C@]12CCC(=NOCCN)C[C@@H]1[C@@H](O)C[C@@H]1[C@@H]2CC[C@]2(C)C(=O)CC[C@@H]12` (stereo in doubt; 22g), in data set [2], the ED80 was 5.3 µM/kg. For the same compound, the Dead/treated in [8] is 1. Also, in [9], the LD/ED80 came to 17.8. This compound also showed an EDmax in data set [4] of 54.6 µM/kg. In [5], the Increase is given as 207%. The negative logarithm of the IC50 (pIC50) in data set [1] is 5.92.

With `C[C@]12CCC(=NOCCN)C[C@@H]1[C@@H](O)C[C@@H]1[C@@H]2CC[C@]2(C)C(=O)CC[C@@H]12` (stereo in doubt; 22n), the ED80 in [2] was found to be 14.8 µM/kg. Also, the Dead/treated in data set [3] came to 1. Besides, the selectivity ratio in [7] is 9.2. Further, the EDmax in data set [4] stood at 111.2 µM/kg. The Increase in data set [5] turned out to be 154%. In data set [1], the pIC50 was 5.60.

Take `C[C@H]1/C(=C/C(=O)OCCN(C)C)CCC2C1C(=O)CC1C(C)(C)[C@@H](O)CC[C@]21C` (stereo not given in full) [CASSAINE]: in [10], the Relative potency came out at 0.1. In data set [1], this compound showed a pIC50 of 5.30.

As to `C[C@H]1O[C@@H](O[C@H]2[C@@H](O)C[C@H](O[C@H]3[C@@H](O)C[C@H](O[C@H]4CC[C@@]5(C)[C@H](CC[C@@H]6[C@@H]5C[C@@H](O)[C@]5(C)[C@@H](C7=CC(=O)OC7)CC[C@]65O)C4)O[C@@H]3C)O[C@@H]2C)C[C@H](O)[C@@H]1O` [DIGOXIN], the ED80 in [2] was found to be 0.41 µM/kg. The EDmax in data set [4] worked out at 0.97 µM/kg. Besides, the Dead/treated in data set [11] came out at 10. Moreover, in data set [5], the Increase stood at 127%.

In data set [2], `C[C@]12CCC(=NOCCN)C[C@@H]1C(=O)C[C@@H]1[C@@H]2CC[C@]2(C)C(=O)CC[C@@H]12` [ISTAROXIME] had an ED80 of 4.84 µM/kg. In addition, the selectivity ratio in data set [7] came to 20.2. The same compound had an EDmax in [4] of 17.9 µM/kg. In data set [12], the Dead/treated turned out to be 7. Moreover, the Increase in [5] is 190%.
